Results reported in paper PMC6904115 (Neuropharmacology, 2019).
Entries after “also recorded” stand apart in the source; their conditions may differ.

Columns and labels:
[1] = target: T1, Y1 receptor (Rattus norvegicus, UniProt P21555); experiment: Y1 receptor internalization induced by capsaicin stimulation of the dorsal root; assay type: cell-based
T1 sequence (P21555 1-382): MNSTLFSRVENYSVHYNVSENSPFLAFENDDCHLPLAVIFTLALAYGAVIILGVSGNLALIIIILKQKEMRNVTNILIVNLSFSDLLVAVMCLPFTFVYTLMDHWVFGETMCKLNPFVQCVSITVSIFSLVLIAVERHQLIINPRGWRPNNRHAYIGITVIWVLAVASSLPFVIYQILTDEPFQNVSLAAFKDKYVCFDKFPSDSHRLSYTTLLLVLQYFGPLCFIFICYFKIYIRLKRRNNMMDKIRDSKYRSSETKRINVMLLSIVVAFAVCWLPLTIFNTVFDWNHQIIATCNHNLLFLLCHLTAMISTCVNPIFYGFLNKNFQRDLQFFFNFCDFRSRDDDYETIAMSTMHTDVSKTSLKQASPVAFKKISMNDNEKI
Outline: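 Rat lumbar (L2-L4) slices, 400 μm, keeping one >8 mm dorsal root; recovered 1 h at 35 °C in aCSF (5 mM KCl). Root sealed with grease into side compartment of aCSF + 1 μM capsaicin, 10 min, while slice superfused at 35 °C; 10 min further superfusion, immersion-fixed, 25 μm cryosections, Y1 antiserum 1:500, confocal. Ipsilateral vs contralateral; repeated-measures 2-way ANOVA, Holm-Sidak.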

[2] = target: T1, Y1 receptor; experiment: Y1 receptor internalization; assay type: cell-based; conditions: for Y1 receptor internalization / NPY release by chemical stimulus, summary: spinal cord slices
[3] = system: substance P release in the dorsal horn; conditions: ref Chen et al., cited from earlier work
[4] = system: opioid release in spinal cord slices; conditions: cited from earlier work
[5] = target: T1, Y1 receptor; assay type: cell-based; conditions: with 100 nM NPY; each inhibitor 10 μM; 35 °C, 10 min
[6] = system: NK1R; conditions: compared with endogenous opioids; ref Marvizon et al., 2003b; cited from earlier work
[7] = target: T1, Y1 receptor; assay type: cell-based
[8] = system: inhibitory interneurons in the dorsal horn; conditions: four classes of inhibitory interneurons; ref Polgar et al. (2013); cited from earlier work
[9] = system: MOR; conditions: ref Song and Marvizon, 2003a; cited from earlier work

N#Cc1cc2[nH]c(=O)c(=O)[nH]c2cc1[N+](=O)[O-] [CNQX]
effect on dorsal root capsaicin-induced Y1 internalization ([1]; slice superfused with 10 μM CNQX 10 min, 1 μM capsaicin on dorsal root): blocked; also recorded: eliminated the effect of capsaicin
effect on capsaicin-induced Y1R internalization ([2]; 10 μM CNQX with 1 μM capsaicin, 10 min, whole slice): decreased the Y1R internalization induced by capsaicin to near control levels

Nc1ncnc2c1nc(Br)n2[C@@H]1O[C@@H]2COP(=O)(O)O[C@H]2[C@H]1O [8-Br-cAMP, 8-bromoadenosine-3′,5′-cyclic monophosphate]
substance P release by cell-permeable cAMP analogs ([3]; dorsal horn, 2018): induce substance P release

[Cl-].[K+] [KCl]
opioid release by KCl ([4]; 30 mM KCl, 2 min, spinal cord slices, ref Chen et al., 2008): induced abundant opioid release
neurons with Y1 receptor internalization, KCl ([2]; 30 mM KCl 2 min, then 8 min aCSF, 35 °C): > 80%
Y1 receptor internalization / NPY release by chemical stimulus, summary [2]: induced Y1 receptor internalization

Ile-Pro-Ile
effect on NPY-induced Y1 receptor internalization [5]: did not significantly increase NPY-induced Y1 receptor internalization

substance P
cleavage by peptidases [6]: much less readily

ω-conotoxin MVIIC
effect on electrically evoked Y1 receptor internalization, ipsilateral [7]: decreased

COc1cc(CNC(=O)CCCC/C=C/C(C)C)ccc1O [capsaicin]
opioid release by capsaicin ([4]; dorsal horn, ref Song and Marvizon, 2003b): not opioid release
pERK induction [8]: induced pERK only in the galanin and NPY neurons
Y1 receptor internalization by dorsal root capsaicin ([1]; 1 μM capsaicin on dorsal root (side chamber), 10 min): induced NPY release; also recorded: evoked substantial Y1 receptor internalization, which was significantly higher than in control slices
neurons with Y1 receptor internalization, capsaicin ([2]; 1 μM capsaicin, 10 min, whole slice, 35 °C): approximately 50%
Y1 receptor internalization / NPY release by chemical stimulus, summary [2]: induced Y1 receptor internalization

CC1(C)C(=O)N=C2C1=C(O)C(=O)c1ccccc12 [BVT948, 4-hydroxy-3,3-dimethyl-2H-benz[g]indole-2,5(3H)-dione]
substance P release by BVT948 ([3]; 2014b, Chen et al., 2010): increases substance P release
Y1 receptor internalization after BVT948 preincubation and NMDA+D-Ser ([2]; 10 μM BVT948 60 min, then 10 μM NMDA + D-serine 2 min, 8 min aCSF): also released NPY

CC(N)C(=O)N1CCCC1C#N (stereo not drawn) [Ala-Pyrr-CN, alanine-pyrrolidine-nitrile]
effect on NPY-induced Y1 receptor internalization [5]: did not significantly increase NPY-induced Y1 receptor internalization

formalin
pERK induction [8]: induced pERK only in the galanin and NPY neurons

Leu-enkephalin
reduction by peptidases of potency to induce MOR internalization [9]: two orders of magnitude

O=C(Nc1ncnc2c1ncn2[C@@H]1O[C@@H]2COP(=O)(O)OC2C1O)c1ccccc1 (stereo in doubt) [6-Bnz-cAMP, 6-benzoyl-3′,5′-cyclic monophosphate]
Y1 receptor internalization by protein kinase A activator ([2]; 10 nM, 60 min, 35 °C): induced a substantial amount of Y1 receptor internalization
Y1 receptor internalization / NPY release by chemical stimulus, summary [2]: induced Y1 receptor internalization
